Data reported in ChEMBL document CHEMBL4622841, “Structural modifications of indolinones bearing a pyrrole moiety and discovery of a multi-kinase inhibitor with potent antitumor activity” (Bioorg Med Chem, 2020).
Activity calls are given as the source filed them. The rule behind the calls is not given here.

Experiments:
[1] = Inhibition of N-terminal GST-tagged human recombinant PDGFRalpha D842I mutant expressed in baculovirus-infected Sf9 cells using FAM-labeled peptide and ATP as substrate preincubated for 10 mins followed by substrate addition measured after 1 hr by mobility shift assay
[2] = biological target: Serine/threonine-protein kinase B-raf (Homo sapiens, UniProt P15056); experiment: Inhibition of B-Raf (unknown origin) at 1 uM using FAM-labeled peptide and ATP as substrate preincubated for 10 mins followed by substrate addition measured after 1 hr by mobility shift assay
Serine/threonine-protein kinase B-raf, sequence (P15056 whole entry, the tested form may be a part): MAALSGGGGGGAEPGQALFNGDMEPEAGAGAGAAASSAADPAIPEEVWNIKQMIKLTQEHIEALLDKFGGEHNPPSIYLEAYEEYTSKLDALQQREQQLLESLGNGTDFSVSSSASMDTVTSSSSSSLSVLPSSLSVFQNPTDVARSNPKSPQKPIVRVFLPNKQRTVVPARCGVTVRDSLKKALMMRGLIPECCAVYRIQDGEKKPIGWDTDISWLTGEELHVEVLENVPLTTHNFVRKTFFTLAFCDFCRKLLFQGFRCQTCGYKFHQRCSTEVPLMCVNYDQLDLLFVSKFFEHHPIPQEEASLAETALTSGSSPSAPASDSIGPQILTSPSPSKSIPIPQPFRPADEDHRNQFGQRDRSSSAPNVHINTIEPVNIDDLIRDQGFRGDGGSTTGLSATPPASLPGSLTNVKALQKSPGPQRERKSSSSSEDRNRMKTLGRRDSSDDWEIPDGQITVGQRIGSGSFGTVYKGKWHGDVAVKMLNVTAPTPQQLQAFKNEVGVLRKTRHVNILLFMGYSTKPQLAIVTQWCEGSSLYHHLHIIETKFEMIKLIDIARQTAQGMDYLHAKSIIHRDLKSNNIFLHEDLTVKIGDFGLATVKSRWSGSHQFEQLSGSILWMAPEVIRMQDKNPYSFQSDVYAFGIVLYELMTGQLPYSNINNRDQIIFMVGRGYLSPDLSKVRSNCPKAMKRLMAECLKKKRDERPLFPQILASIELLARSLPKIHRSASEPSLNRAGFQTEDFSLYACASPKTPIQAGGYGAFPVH

[3] = biological target: Platelet-derived growth factor receptor beta (Homo sapiens, UniProt P09619); experiment: Inhibition of N-terminal GST-fused human PDGFRbeta cytoplasmic domain (557 to 1106 (end) residues) expressed in baculovirus expression system using FAM-labeled peptide and ATP as substrate preincubated for 10 mins followed by substrate addition measured after 1 hr by mobility shift assay
Platelet-derived growth factor receptor beta, sequence (P09619 whole entry, the tested form may be a part): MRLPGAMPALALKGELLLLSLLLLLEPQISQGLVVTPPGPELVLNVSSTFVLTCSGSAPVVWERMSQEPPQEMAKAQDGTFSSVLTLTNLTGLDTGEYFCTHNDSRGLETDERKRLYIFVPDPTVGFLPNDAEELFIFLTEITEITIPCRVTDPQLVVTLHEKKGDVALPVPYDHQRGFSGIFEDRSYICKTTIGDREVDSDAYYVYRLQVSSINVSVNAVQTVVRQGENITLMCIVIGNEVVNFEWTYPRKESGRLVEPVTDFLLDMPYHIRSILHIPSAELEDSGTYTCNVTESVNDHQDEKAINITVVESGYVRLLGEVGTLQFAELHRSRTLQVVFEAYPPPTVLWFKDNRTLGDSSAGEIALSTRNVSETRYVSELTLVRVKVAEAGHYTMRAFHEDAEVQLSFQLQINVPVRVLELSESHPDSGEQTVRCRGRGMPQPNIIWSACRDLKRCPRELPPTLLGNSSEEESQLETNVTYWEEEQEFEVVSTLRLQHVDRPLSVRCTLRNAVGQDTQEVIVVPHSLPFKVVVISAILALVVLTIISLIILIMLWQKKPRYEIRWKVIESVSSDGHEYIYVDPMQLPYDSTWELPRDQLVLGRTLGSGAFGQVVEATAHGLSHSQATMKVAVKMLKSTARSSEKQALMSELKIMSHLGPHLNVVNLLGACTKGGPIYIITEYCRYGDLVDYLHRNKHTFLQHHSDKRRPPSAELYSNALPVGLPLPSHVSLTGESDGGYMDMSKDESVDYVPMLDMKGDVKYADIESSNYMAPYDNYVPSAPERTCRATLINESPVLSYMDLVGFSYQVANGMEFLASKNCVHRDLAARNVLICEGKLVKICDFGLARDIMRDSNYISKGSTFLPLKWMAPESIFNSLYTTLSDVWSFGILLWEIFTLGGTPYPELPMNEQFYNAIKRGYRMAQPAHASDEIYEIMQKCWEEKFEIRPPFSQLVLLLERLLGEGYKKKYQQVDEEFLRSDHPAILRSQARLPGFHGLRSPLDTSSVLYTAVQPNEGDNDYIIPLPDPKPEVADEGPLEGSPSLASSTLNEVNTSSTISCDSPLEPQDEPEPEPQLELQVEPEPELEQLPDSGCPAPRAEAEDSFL

HepG2 [4] = experiment: Inhibition of receptor tyrosine kinase in human HepG2 cells assessed as reduction in AKT phosphorylation at Ser473 residue after 24 hrs by Western blotting analysis; format: cell-based
Summary of the method: (§1)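 Cells cultured overnight, then treated with compound at different concentrations for 24 h. About 1×10⁶ cells harvested and immunoblotted for p-AKT (Ser473), AKT, p-ERK (Thr202/Tyr204), ERK, with GAPDH as loading control. Detection by chemiluminescence and gel imaging. Blots shown are representative of several experiments.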

HepG2 [5] = experiment: Induction of apoptosis in human HepG2 cells assessed as early apoptotic cells at 1 uM incubated for 72 hrs by Annexin-V-FITC/propidium iodide staining-based flow cytometric analysis (reference value: 1.08%); format: functional
HT-29 [6] = experiment: Induction of apoptosis in human HT-29 cells assessed as early apoptotic cells at 1 uM incubated for 72 hrs by Annexin-V-FITC/propidium iodide staining-based flow cytometric analysis (reference value: 3.18%); format: functional
MKN-74 [7] = experiment: Induction of apoptosis in human MKN74 cells assessed as late apoptotic cells at 1 uM incubated for 72 hrs by Annexin-V-FITC/propidium iodide staining-based flow cytometric analysis (reference value: 12.42%); format: functional
HepG2 [8] = experiment: Inhibition of receptor tyrosine kinase in human HepG2 cells assessed as reduction in ERK phosphorylation at Thr202/Tyr204 residues at 3 uM after 24 hrs by Western blotting analysis; format: cell-based; summary of the method: as §1
[9] = biological target: T1, Serine/threonine-protein kinase Chk1 (Homo sapiens) (UniProt O14757); experiment: Inhibition of CHK (unknown origin) at 1 uM using FAM-labeled peptide and ATP as substrate preincubated for 10 mins followed by substrate addition measured after 1 hr by mobility shift assay
T1 sequence (whole entry): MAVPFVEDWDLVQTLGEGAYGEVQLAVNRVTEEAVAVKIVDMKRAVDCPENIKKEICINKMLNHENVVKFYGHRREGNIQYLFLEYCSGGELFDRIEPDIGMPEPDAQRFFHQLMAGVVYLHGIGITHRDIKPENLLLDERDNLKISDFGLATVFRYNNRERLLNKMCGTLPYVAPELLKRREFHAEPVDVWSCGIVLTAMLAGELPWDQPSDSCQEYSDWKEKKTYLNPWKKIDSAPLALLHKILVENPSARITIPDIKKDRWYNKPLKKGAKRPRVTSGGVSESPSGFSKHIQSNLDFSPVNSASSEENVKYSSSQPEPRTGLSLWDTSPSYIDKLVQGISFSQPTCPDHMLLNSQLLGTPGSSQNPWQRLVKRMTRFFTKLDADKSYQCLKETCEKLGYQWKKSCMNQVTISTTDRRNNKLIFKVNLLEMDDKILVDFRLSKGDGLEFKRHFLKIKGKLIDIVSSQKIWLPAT

MKN-74 [10] = experiment: Induction of apoptosis in human MKN74 cells assessed as early apoptotic cells at 1 uM incubated for 72 hrs by Annexin-V-FITC/propidium iodide staining-based flow cytometric analysis (reference value: 1.98%); format: functional
HT-29 [11] = experiment: Inhibition of colony formation in human HT-29 cells measured after 14 days by crystal violet staining-based assay; format: functional, cell-based
Summary of the method: (§2)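 Cells plated and exposed to test agent at a range of concentrations for 14 days, then colonies counted. Colony formation expressed relative to vehicle-treated cells as mean ± SEM. Significance versus vehicle by unpaired two-tailed Student's t-test.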

MKN-74 [12] = experiment: Induction of apoptosis in human MKN74 cells assessed as late apoptotic cells at 0.3 uM incubated for 72 hrs by Annexin-V-FITC/propidium iodide staining-based flow cytometric analysis (reference value: 12.42%); format: functional
HUVEC [13] = experiment: Induction of apoptosis in human HUVEC cells assessed as late apoptotic cells at 1 uM incubated for 48 hrs by Annexin-V-FITC/propidium iodide staining-based flow cytometric analysis (reference value: 3.48%); format: functional
HUVEC [14] = experiment: Induction of apoptosis in human HUVEC cells assessed as early apoptotic cells at 1 uM incubated for 48 hrs by Annexin-V-FITC/propidium iodide staining-based flow cytometric analysis (reference value: 3.63%); format: functional
HUVEC [15] = experiment: Induction of apoptosis in human HUVEC cells assessed as late apoptotic cells at 3 uM incubated for 48 hrs by Annexin-V-FITC/propidium iodide staining-based flow cytometric analysis (reference value: 3.48%); format: functional
MKN-74 [16] = experiment: Induction of apoptosis in human MKN74 cells assessed as viable cells at 3 uM incubated for 72 hrs by Annexin-V-FITC/propidium iodide staining-based flow cytometric analysis (reference value: 76.84%); format: functional; conditions: MKN-74, 72 h, read-out: Activity
HT-29 [17] = experiment: Induction of apoptosis in human HT-29 cells assessed as late apoptotic cells at 1 uM incubated for 72 hrs by Annexin-V-FITC/propidium iodide staining-based flow cytometric analysis (reference value: 6.12%); format: functional
HepG2 [18] = experiment: Induction of apoptosis in human HepG2 cells assessed as early apoptotic cells at 3 uM incubated for 72 hrs by Annexin-V-FITC/propidium iodide staining-based flow cytometric analysis (reference value: 1.08%); format: functional
MKN-74 [19] = experiment: Induction of apoptosis in human MKN74 cells assessed as viable cells at 0.3 uM incubated for 72 hrs by Annexin-V-FITC/propidium iodide staining-based flow cytometric analysis (reference value: 76.84%); format: functional; conditions: MKN-74, 72 h, read-out: Activity
[20] = biological target: Mast/stem cell growth factor receptor Kit (Homo sapiens, UniProt P10721); experiment: Inhibition of c-Kit (unknown origin) using FAM-labeled peptide and ATP as substrate preincubated for 10 mins followed by substrate addition measured after 1 hr by mobility shift assay
Mast/stem cell growth factor receptor Kit, sequence (P10721 whole entry): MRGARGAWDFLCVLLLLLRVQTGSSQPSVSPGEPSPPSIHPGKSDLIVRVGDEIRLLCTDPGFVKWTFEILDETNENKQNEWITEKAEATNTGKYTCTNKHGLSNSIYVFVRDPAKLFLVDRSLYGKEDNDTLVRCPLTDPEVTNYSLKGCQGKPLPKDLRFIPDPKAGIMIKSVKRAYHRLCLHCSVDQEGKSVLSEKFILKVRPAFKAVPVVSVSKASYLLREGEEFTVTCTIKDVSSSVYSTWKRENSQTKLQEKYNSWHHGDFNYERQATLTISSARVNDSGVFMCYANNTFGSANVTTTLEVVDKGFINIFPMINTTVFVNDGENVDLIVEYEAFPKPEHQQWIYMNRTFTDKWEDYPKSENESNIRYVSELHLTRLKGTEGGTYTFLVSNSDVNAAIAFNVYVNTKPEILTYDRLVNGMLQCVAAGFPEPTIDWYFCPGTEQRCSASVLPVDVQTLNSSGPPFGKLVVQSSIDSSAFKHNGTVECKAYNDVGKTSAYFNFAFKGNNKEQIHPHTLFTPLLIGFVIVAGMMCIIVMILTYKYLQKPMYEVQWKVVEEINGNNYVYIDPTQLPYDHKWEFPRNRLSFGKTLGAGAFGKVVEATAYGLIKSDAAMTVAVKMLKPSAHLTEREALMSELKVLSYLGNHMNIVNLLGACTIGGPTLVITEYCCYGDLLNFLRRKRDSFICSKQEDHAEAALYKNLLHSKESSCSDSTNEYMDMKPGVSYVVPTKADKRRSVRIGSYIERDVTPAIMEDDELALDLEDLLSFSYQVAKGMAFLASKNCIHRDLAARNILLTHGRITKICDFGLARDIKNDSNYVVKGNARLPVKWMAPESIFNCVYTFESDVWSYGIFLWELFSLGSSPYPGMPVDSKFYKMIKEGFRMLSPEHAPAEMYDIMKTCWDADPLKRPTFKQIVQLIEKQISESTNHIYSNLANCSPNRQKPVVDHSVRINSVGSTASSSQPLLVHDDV

[21] = biological target: Cyclin-dependent kinase 4 (Homo sapiens, UniProt P11802); experiment: Inhibition of CDK4 (unknown origin) using FAM-labeled peptide and ATP as substrate preincubated for 10 mins followed by substrate addition measured after 1 hr by mobility shift assay
Cyclin-dependent kinase 4, sequence (P11802 whole entry): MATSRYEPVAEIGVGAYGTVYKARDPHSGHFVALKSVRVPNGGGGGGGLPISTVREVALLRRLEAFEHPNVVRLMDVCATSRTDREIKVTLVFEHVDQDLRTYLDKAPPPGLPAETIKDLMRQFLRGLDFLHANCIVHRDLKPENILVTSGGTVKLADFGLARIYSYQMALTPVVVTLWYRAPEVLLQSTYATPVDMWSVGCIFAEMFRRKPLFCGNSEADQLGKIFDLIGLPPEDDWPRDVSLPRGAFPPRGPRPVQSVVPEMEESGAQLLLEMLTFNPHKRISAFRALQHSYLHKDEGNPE

MKN-74 [22] = experiment: Inhibition of colony formation in human MKN74 cells measured after 14 days by crystal violet staining-based assay; format: functional, cell-based; summary of the method: as §2
HepG2 [23] = experiment: Induction of apoptosis in human HepG2 cells assessed as late apoptotic cells at 3 uM incubated for 72 hrs by Annexin-V-FITC/propidium iodide staining-based flow cytometric analysis (reference value: 2.89%); format: functional
[24] = Intrinsic clearance in human liver microsomes; format: ADME, Microsome; conditions: read-out: CLH
[25] = Intrinsic clearance in mouse liver microsomes; format: ADME, Microsome; conditions: read-out: CLH

Q: Which IC50 [1] does the source give for `COC(=O)c1ccc2c(c1)NC(=O)/C2=C(\Nc1ccc(-n2c(C)ccc2CN2CCN(C)CC2)cc1)c1ccccc1` here?
A: 7 nM

Q: What about the inhibition [2] of the same molecule?
A: inactive

Q: What about the IC50 [3] of the same molecule?
A: 9.9 nM

Q: What about the inhibition (HepG2 [4]) of the same molecule?
A: Dose-dependent effect

Q: What about the Activity (HepG2 [5]) of the same molecule?
A: 17.61%

Q: And the Activity (HT-29 [6])?
A: 1.52%

Q: What about the Activity (MKN-74 [7]) of the same molecule?
A: 22.1%

Q: And the inhibition (HepG2 [8])?
A: Active

Q: What about the inhibition [9] of the same molecule?
A: inactive

Q: And the Activity (MKN-74 [10])?
A: 5.73%

Q: And the inhibition (HT-29 [11])?
A: Dose-dependent effect

Q: And the Activity (MKN-74 [12])?
A: 16.86%

Q: And the Activity (HUVEC [13])?
A: 3.09%

Q: And the Activity (HUVEC [14])?
A: 3.58%

Q: What about the Activity (HUVEC [15]) of the same molecule?
A: 9.06%

Q: And the viability at 3 µM (MKN-74 [16])?
A: 8.53%

Q: And the Activity (HT-29 [17])?
A: 37.8%

Q: What about the Activity (HepG2 [18]) of the same molecule?
A: 16.52%

Q: What about the viability at 0.3 µM (MKN-74 [19]) of the same molecule?
A: 73.5%

Q: What about the IC50 [20] of the same molecule?
A: 17 nM

Q: And the IC50 [21]?
A: > 1000 nM

Q: And the inhibition (MKN-74 [22])?
A: Dose-dependent effect

Q: And the Activity (HepG2 [23])?
A: 64.56%

Q: What about the CLint scaled [24] of the same molecule?
A: 82 mL/min/kg

Q: What about the CLint scaled [25] of the same molecule?
A: 436 mL/min/kg
